Measurements from different studies.
Compare with care: the assays were run in different laboratories.
Target: Phosphatidylinositol 4,5-bisphosphate 3-kinase catalytic subunit beta isoform (PIK3CB, Homo sapiens, UniProt P42338)

effect on	mode	method	cells	concentration	measurement	value	SMILES
enzyme activity	inhibitor	FRET	–	10 µM	inhibition	90 to 100%	CS(=O)(=O)Nc1cc(-c2ccc3ncnc(Nc4ccc(F)c(Cl)c4)c3c2)cnc1Cl
target engagement in cells	inhibitor	chemoproteomics	Huh-7	1 µM	inhibition	-11.6%	CNc1cc(Oc2cc(C(=O)Nc3cc(N4CCN(C)CC4)cc(C(F)(F)F)c3)ccc2C)ncn1
cell-free assay	–	competition with immobilised ligand	–	1 µM	remaining binding	82%	CCOCCn1cc(C(=O)Nc2ccc(-n3nc(-c4cccnc4)cc3C(F)(F)F)cn2)ccc1=O
target engagement in cells	inhibitor	chemoproteomics	–	20 mM	inhibition	5.6%	COc1cccc2c(NCc3ccccc3)nc(-n3c(N)nc4ccccc43)nc12
cell-free assay	–	competition with immobilised ligand	–	1 µM	remaining binding	66%	O=C(N1CCS(=O)(=O)CC1)N1C[C@H](c2ccc(OC(F)(F)F)cc2)C[C@H](c2nc(C3CC3)no2)C1
enzyme activity	inhibitor	–	–	1 µM	inhibition	6%	COc1cc(-c2cc(-c3ccc(N4CCNCC4)cc3)cnc2C)cc(OC)c1OC
target engagement in cells	inhibitor	chemoproteomics	–	20 mM	inhibition	16.7%	CCCCNc1ncc2c(-c3ccc(F)cc3)nn(C[C@H]3CC[C@H](N)CC3)c2n1
cell-free assay	inhibitor	–	–	20 µM	remaining signal	86%	Nc1ncnc2occ(-c3ccc(NC(=O)Nc4cc(C(F)(F)F)ccc4F)cc3)c12
enzyme activity	inhibitor	–	–	23.5 nM	remaining activity	99%	Cc1ccc(C(=O)Nc2ccc(CN3CCN(C)CC3)c(C(F)(F)F)c2)cc1C#Cc1cnc2cccnn12
